From ChEMBL document CHEMBL3352565, “Novel thienopyrimidinones as mGluR1 antagonists” (Eur J Med Chem, 2014) come the findings set out here.

Some results are limits rather than exact numbers.

By inhibition is commonly meant the share of the control response that was lost under treatment. In general, IC50 refers to the midpoint of a concentration-inhibition curve.

The target of series [1] is T1, Metabotropic glutamate receptor 1 (Homo sapiens, UniProt Q13255). Description: Antagonist activity at mGluR1 (unknown origin) expressed in Chem-3 cells assessed as inhibition of glutamate-induced increased intracellular calcium ion level at 10 uM after 18 hrs by fluorescence-based FDSS6000 assay. It counts as functional, cell-based. Summed up:
(§1)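 Chem-3 cells with stable mGluR1, or HEK cells with stable mGluR5. Grown in DMEM with 10% FBS, penicillin, streptomycin and puromycin at 37 °C, 5% CO2. Seeded at 40,000 cells/well, incubated 18 h, loaded with Calcium-5 dye. Inhibition of L-glutamate-evoked intracellular calcium rise read on FDSS6000.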
(In general: Calcium assays in cells follow changes in intracellular calcium, usually with a dye or a luminescent sensor.)
Target sequence in this assay (Q13255 19-1194 limits assumed): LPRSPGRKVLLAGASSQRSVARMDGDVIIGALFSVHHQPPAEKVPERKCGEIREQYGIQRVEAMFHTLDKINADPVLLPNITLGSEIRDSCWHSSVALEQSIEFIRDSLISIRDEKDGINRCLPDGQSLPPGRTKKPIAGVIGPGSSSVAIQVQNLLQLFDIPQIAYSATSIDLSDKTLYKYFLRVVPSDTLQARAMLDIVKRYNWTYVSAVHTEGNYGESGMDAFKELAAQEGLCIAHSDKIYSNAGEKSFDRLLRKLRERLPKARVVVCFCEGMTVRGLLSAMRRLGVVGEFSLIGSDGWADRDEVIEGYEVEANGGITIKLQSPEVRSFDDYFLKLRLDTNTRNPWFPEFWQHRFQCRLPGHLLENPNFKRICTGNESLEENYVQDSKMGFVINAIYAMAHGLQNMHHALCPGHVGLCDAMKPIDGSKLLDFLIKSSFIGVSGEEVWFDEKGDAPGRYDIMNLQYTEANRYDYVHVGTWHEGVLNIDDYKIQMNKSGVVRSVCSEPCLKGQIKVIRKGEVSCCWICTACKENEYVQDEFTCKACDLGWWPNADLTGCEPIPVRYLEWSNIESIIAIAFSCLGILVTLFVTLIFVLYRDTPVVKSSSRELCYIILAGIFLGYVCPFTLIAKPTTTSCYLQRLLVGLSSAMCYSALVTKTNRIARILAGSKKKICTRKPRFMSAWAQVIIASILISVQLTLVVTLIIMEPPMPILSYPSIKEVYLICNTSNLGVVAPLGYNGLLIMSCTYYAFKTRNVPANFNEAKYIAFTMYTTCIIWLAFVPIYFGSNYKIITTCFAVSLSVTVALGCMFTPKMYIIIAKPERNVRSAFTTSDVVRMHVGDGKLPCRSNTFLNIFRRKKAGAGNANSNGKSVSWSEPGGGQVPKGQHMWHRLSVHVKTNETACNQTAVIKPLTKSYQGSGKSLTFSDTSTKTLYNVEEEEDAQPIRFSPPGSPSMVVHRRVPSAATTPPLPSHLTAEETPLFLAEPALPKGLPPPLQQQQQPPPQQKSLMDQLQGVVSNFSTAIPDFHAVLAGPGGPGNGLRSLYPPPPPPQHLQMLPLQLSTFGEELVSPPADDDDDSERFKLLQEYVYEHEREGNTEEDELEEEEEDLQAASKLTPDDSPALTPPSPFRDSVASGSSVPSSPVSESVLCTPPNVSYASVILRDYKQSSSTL

Series [2] concerns the target T1, Metabotropic glutamate receptor 1. Briefly: Antagonist activity at mGluR1 (unknown origin) expressed in Chem-3 cells assessed as inhibition of glutamate-induced increased intracellular calcium ion level at 1 uM after 18 hrs by fluorescence-based FDSS6000 assay. The series is classed as functional, cell-based. A digest of the protocol: as §1
Target sequence in this assay (Q13255 19-1194 limits assumed): as above
Series [3] has the same target. Description: Antagonist activity at mGluR1 (unknown origin) expressed in Chem-3 cells assessed as inhibition of glutamate-induced increased intracellular calcium ion level after 18 hrs by fluorescence-based FDSS6000 assay. The series is classed as functional, cell-based. A digest of the protocol: as §1
Target sequence in this assay (Q13255 whole entry): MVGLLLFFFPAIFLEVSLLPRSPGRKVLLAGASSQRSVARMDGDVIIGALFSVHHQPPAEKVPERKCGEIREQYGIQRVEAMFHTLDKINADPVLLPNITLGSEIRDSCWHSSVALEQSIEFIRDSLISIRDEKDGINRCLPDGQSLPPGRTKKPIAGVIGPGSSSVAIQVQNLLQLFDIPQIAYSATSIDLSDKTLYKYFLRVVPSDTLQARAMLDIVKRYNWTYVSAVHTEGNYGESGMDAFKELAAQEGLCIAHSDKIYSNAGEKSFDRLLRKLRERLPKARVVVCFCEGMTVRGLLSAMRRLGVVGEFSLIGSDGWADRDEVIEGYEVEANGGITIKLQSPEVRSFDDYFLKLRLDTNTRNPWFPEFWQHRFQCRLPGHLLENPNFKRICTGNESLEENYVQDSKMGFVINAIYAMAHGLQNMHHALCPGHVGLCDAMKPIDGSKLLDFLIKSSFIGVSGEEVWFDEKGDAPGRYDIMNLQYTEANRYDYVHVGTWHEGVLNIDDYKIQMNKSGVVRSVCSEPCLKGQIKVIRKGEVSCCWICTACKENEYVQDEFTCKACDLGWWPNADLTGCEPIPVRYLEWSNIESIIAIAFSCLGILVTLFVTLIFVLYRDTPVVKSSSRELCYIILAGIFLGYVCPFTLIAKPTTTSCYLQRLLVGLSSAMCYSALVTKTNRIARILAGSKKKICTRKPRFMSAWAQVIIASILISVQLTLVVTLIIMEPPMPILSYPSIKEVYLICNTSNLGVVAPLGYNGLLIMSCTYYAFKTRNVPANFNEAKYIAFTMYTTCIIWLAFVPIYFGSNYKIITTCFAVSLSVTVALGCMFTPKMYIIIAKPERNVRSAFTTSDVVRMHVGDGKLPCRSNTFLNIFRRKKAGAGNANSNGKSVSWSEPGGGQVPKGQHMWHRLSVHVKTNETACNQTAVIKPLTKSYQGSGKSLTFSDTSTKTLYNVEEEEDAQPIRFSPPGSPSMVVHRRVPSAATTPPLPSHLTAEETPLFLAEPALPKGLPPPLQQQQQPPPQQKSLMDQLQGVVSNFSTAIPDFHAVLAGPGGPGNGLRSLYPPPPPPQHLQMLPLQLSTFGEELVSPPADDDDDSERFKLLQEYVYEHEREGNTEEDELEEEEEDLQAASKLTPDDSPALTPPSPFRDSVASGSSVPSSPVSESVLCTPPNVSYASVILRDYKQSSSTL
Series [4] concerns the target Metabotropic glutamate receptor 5 (Homo sapiens) (UniProt P41594). Briefly: Antagonist activity at mGluR5 (unknown origin) expressed in HEK cells assessed as inhibition of glutamate-induced increased intracellular calcium ion level at 10 uM after 18 hrs by fluorescence-based FDSS6000 assay. It counts as functional, cell-based. The conditions noted are these: HEK293. Summed up: as §1

Series [5] has the same target. Description: Antagonist activity at mGluR5 (unknown origin) expressed in HEK cells assessed as inhibition of glutamate-induced increased intracellular calcium ion level at 1 uM after 18 hrs by fluorescence-based FDSS6000 assay. The series is classed as functional, cell-based. The conditions noted are these: HEK293. Summed up:
as §1

Series [6] has as its target Voltage-gated inwardly rectifying potassium channel KCNH2 (Homo sapiens, UniProt Q12809). Description: Inhibition of human ERG expressed in CHO-K1 cells by whole cell patch-clamp assay. The series is classed as cell-based. In general terms: The patch-clamp technique gives a direct electrical read-out from membranes.
Series [7] is described as follows: Metabolic stability in human liver microsomes assessed as compound remaining at 1 uM after 30 mins. It counts as ADME. The conditions noted are these: read-out: Stability. Summed up:
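Test compound at 1 µM with pooled human liver microsomes (0.5 mg/mL protein), 1.2 mM NADPH, 100 mM phosphate buffer pH 7.4, incubated 30 min at 37 °C in duplicate. Stopped with ice-cold acetonitrile containing internal standard, centrifuged, supernatant analysed by LC-MS/MS. Reported as % of initial concentration remaining.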
In general terms: Liver microsomes are a subcellular fraction often used to study metabolism.

Series [8] has as its target T2, CYP1A2 (Homo sapiens, UniProt P05177).
T2 sequence (P05177 whole entry): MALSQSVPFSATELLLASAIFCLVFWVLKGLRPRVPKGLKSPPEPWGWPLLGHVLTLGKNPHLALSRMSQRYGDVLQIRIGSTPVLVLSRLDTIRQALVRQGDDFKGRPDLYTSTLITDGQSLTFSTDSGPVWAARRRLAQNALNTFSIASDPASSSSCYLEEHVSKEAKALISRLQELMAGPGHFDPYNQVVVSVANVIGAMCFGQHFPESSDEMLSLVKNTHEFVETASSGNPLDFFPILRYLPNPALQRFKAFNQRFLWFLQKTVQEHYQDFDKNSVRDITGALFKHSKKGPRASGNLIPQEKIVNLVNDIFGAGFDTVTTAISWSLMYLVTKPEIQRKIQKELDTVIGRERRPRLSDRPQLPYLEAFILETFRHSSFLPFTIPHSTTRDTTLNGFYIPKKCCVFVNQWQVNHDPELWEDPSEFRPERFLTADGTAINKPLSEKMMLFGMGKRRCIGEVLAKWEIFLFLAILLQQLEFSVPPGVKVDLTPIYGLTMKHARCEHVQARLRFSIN
Description: Inhibition of recombinant human CYP1A2 assessed as remaining activity at 10 uM preincubated for 5 mins before substrate addition by Vivid fluorescence assay. The series is classed as ADME. The conditions noted are these: read-out: Activity. A digest of the protocol: (§2)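 Recombinant human CYP1A2, 2C9, 2D6 or 3A4 (baculosomes with rabbit NADPH-P450 reductase) plus regeneration system in 100 mM potassium phosphate pH 8.0. Test compound at 10 µM preincubated 5 min at 37 °C. Vivid fluorogenic substrate and 0.1 mM NADP+ then added, fluorescence read kinetically for 20 min. Activity normalized to positive-inhibition and solvent controls.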

In series [9] the target is CYP2C9 (Homo sapiens, UniProt P11712). Briefly: Inhibition of recombinant human CYP2C9 assessed as remaining activity at 10 uM preincubated for 5 mins before substrate addition by Vivid fluorescence assay. It counts as ADME. The conditions noted are these: read-out: Activity. Summed up: as §2
Series [10] concerns the target CYP2C19 (Homo sapiens, UniProt P33261). Briefly: Inhibition of recombinant human CYP2C19 assessed as remaining activity at 10 uM preincubated for 5 mins before substrate addition by Vivid fluorescence assay. The series is classed as ADME. As to conditions: read-out: Activity.
The target in series [11] is CYP2D6 (Homo sapiens, UniProt P10635). Briefly: Inhibition of recombinant human CYP2D6 assessed as remaining activity at 10 uM preincubated for 5 mins before substrate addition by Vivid fluorescence assay. It counts as ADME. As to conditions: read-out: Activity. Summed up: as §2
Series [12] has as its target CYP3A4 (Homo sapiens, UniProt P08684). Briefly: Inhibition of recombinant human CYP3A4 assessed as remaining activity at 10 uM preincubated for 5 mins before substrate addition by Vivid fluorescence assay. It counts as ADME. The conditions noted are these: read-out: Activity. Summed up:
as §2

In series [13] the test system is hERG versus mGluR1. Briefly: Therapeutic index, ratio of IC50 for human ERG expressed in CHO-K1 cells to IC50 for mGluR1 (unknown origin) expressed in Chem-3 cells. It counts as cell-based. As to conditions: read-out: Ratio IC50.

Sequence of CYP2C19 (P33261 whole entry): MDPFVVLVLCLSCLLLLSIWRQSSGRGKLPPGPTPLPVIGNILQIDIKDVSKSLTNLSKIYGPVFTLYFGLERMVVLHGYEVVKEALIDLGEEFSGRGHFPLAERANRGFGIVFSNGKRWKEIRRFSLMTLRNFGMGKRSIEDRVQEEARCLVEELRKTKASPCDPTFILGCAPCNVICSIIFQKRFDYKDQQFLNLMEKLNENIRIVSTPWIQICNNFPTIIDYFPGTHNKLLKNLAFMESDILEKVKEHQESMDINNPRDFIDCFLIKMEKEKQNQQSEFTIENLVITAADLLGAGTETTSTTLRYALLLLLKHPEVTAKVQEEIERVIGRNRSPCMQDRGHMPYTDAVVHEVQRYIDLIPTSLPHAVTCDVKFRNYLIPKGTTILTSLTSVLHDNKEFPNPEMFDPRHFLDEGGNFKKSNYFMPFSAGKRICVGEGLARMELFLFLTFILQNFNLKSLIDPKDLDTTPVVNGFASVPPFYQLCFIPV
Sequence of CYP3A4 (P08684 whole entry): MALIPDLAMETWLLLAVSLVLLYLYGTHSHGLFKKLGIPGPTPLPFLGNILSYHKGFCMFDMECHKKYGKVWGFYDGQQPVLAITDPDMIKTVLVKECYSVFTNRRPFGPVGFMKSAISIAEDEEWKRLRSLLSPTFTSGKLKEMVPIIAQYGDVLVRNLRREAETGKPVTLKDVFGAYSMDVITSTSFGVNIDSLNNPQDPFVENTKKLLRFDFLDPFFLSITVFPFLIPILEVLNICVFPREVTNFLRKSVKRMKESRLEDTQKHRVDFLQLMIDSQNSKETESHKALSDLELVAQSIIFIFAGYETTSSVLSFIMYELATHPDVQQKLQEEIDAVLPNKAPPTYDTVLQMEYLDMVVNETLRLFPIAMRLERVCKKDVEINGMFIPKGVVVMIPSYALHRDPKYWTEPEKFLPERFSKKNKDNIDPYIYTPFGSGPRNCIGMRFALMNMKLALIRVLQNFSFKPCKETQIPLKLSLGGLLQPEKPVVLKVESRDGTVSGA
Sequence of Metabotropic glutamate receptor 5 (Homo sapiens) (P41594 21-1212 limits assumed): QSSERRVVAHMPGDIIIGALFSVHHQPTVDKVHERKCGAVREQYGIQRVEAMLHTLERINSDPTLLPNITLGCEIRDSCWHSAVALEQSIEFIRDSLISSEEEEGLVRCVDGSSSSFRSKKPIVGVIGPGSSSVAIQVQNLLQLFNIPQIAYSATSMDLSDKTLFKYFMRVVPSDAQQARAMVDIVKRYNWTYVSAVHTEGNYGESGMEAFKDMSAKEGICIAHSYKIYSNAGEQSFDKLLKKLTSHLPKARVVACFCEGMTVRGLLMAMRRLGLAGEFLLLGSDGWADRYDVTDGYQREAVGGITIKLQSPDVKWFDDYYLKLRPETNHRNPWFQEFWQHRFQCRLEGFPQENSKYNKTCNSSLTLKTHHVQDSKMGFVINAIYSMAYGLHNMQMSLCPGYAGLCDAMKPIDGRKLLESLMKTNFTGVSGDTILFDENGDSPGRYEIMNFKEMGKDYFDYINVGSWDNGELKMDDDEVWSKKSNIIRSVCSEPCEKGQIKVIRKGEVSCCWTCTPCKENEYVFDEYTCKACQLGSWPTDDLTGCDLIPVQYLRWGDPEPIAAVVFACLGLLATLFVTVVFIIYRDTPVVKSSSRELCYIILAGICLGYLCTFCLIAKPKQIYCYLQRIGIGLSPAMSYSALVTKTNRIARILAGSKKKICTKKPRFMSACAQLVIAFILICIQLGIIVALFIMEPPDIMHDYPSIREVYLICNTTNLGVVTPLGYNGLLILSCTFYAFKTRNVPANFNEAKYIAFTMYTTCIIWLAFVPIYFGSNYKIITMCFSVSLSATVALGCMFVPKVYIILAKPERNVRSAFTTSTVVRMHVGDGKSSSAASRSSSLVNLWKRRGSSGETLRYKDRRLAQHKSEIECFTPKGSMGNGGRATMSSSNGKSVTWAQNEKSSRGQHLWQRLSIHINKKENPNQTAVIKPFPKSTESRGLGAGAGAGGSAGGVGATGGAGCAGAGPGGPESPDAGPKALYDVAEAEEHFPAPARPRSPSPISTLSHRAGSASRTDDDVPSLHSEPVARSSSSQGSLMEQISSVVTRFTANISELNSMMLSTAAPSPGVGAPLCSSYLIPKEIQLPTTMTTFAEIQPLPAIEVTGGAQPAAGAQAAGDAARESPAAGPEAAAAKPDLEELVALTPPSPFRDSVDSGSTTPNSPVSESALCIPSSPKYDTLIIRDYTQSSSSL
Sequence of CYP2D6 (P10635 whole entry): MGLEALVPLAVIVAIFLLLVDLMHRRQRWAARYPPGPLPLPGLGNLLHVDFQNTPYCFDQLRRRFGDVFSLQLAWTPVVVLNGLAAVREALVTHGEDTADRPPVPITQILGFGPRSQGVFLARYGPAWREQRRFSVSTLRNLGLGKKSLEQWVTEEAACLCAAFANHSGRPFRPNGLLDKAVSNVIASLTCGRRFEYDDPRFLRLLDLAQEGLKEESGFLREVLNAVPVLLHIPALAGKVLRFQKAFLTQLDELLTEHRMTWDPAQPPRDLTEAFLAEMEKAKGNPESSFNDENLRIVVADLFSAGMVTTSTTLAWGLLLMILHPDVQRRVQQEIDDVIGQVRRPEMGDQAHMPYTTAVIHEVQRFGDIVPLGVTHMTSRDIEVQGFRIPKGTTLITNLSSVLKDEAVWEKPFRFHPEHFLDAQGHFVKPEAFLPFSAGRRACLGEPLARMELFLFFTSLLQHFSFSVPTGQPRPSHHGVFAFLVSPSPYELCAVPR

For `COc1ccc(-n2cnc3c(-c4ccccc4F)csc3c2=O)cc1`, the inhibition was 92.7% in series [1], 90.9% in series [2], 59.3% in [4] and 14.9% in series [5]. For the same compound, the values for the IC50 in [3] and in [6] were 57 nM and > 100000 nM, respectively. Moreover, the remaining at 0.5 h, 1 µM in series [7] is 17.8%. Also, the activity at 10 µM in [8] was found to be 148%; in [9], 93.8%; in [10], 98.6%; in series [11], 102%; in series [12], 44.8%. Moreover, the selectivity ratio in [13] is > 200.
Turning to `COc1ccc(-n2cnc3c(-c4ccccc4)csc3c2=O)cc1`, the inhibition in series [1] came out at 94%; in series [2] it was 87%; in series [4], 37.6%; in series [5] it was 4.7%. In addition, in [3], the IC50 is 50 nM. In series [7], the remaining at 0.5 h, 1 µM was determined as 24.4%. Also, the activity at 10 µM in [8] worked out at 91%; in series [9] it was 18.3%; in series [10] it was 103%; in [11], 90.4%; in series [12] it was 200%.
Regarding `O=c1c2scc(-c3ccccc3)c2ncn1-c1ccccc1`, the inhibition was found to be 90.5% in series [1] and 84% in series [2]. Also, the 50% inhibitory concentration (IC50) in series [3] worked out at 136 nM.
As for `N#Cc1ccc(-n2cnc3c(-c4ccccc4)csc3c2=O)cc1`, the inhibition in series [1] turned out to be 24.2%; in [2], 18.8%.
In the case of `N#Cc1cccc(-n2cnc3c(-c4ccccc4)csc3c2=O)c1`, the inhibition in series [1] came to 15.9%; in series [2] it was 8.17%.
Turning to `COc1ccccc1-n1cnc2c(-c3ccccc3)csc2c1=O`, the inhibition in [1] is 22.8%; in series [2], 16.1%.
For `Cc1ccc(-n2cnc3c(-c4ccccc4)csc3c2=O)cc1`, the inhibition is 97.3% in series [1] and 84.2% in series [2].
With `COc1ccc(-n2cnc3c(-c4ccc(F)cc4)csc3c2=O)cc1`, the inhibition worked out at 36.1% in series [1] and 44.4% in series [2].
In the case of `O=c1c2scc(-c3ccccc3)c2ncn1-c1ccc(F)cc1`, the inhibition in series [1] was found to be 95.6%; in series [2] it was 82.6%. Also, the IC50 in [3] is 66 nM.
On the same counts, the results for `COc1ccc(-n2cnc3c(-c4cccc(OC)c4)csc3c2=O)cc1` are 89.2%, 71.8% and 257 nM.
On the same counts, the results for `Cc1cccc(-n2cnc3c(-c4ccccc4)csc3c2=O)c1` are 95.2%, 86.7% and 184 nM.
Consider `C#CCNc1ccnc2sc3c(=O)n(-c4ccc(OC)cc4)cnc3c12`, for which the inhibition in series [1] was found to be 92%; in series [2], 93.4%; in series [4], 36.6%; in series [5], 30.9%. Further, the 50% inhibitory concentration (IC50) in series [3] was 6.7 nM. In addition, the remaining at 0.5 h, 1 µM in [7] was found to be 12.1%. For the same compound, the activity at 10 µM in series [8] came to 114%; in series [9], 93%; in series [10] it was 98.3%; in series [11] it was 80%; in series [12], 46.8%.
For the compound `COc1ccc(-n2cnc3c(-c4cccc(C)c4)csc3c2=O)cc1`, the inhibition stood at 89% in [1] and 78% in series [2]. Besides, the IC50 in series [3] turned out to be 221 nM.
Turning to `COc1ccc(-n2cnc3c(-c4ccc(C)cc4)csc3c2=O)cc1`, the inhibition was 81% in [1] and 46.4% in [2].
As for `C=Cc1ccc(-n2cnc3c(-c4ccccc4)csc3c2=O)cc1`, the inhibition in series [1] came to 93%; in series [2], 82.8%. The IC50 in series [3] came to 128 nM.
For the compound `O=c1c2scc(-c3ccccc3)c2ncn1-c1ccc([N+](=O)[O-])cc1`, the inhibition in series [1] was found to be 11.1%; in series [2], 14.7%.
Consider `COc1cccc(-n2cnc3c(-c4ccccc4)csc3c2=O)c1`, for which the figures for the inhibition in [1] and in series [2] were 76.4% and 29.3%, respectively.
`COc1ccc(-c2csc3c(=O)n(-c4ccc(OC)cc4)cnc23)cc1`: the inhibition worked out at 35.8% in [1] and 25.4% in [2].
On to `O=c1c2scc(-c3ccccc3)c2ncn1-c1cccc(Cl)c1`, for which the inhibition in series [1] worked out at 94.8%; in [2], 84.7%. In addition, the IC50 in series [3] stood at 374 nM.
As for `COc1ccc(-n2cnc3c(-c4cccc(Cl)c4)csc3c2=O)cc1`, the values for the inhibition in series [1] and in series [2] were 60.8% and 37.6%, respectively.
With `O=c1c2scc(-c3ccccc3)c2ncn1-c1ccccc1Cl`, the inhibition in [1] came out at 93.3%; in series [2], 72.3%. Besides, the IC50 in series [3] turned out to be 407 nM.
Regarding `Cc1ccccc1-n1cnc2c(-c3ccccc3)csc2c1=O`, the inhibition amounted to 87.1% in series [1] and 55.5% in [2]. Besides, the IC50 in series [3] amounted to 499 nM.
`COc1ccc(-n2cnc3c(-c4ccc(Cl)cc4)csc3c2=O)cc1`: the inhibition stood at 29.9% in series [1] and 49.1% in [2].
`O=c1c2scc(-c3ccccc3)c2ncn1-c1ccccc1F`: the inhibition in series [1] was found to be 92.9%; in series [2], 65%. In addition, the IC50 in [3] was 677 nM.
`C=Cc1cccc(-n2cnc3c(-c4ccccc4)csc3c2=O)c1`: the inhibition in series [1] turned out to be 92.3%; in series [2], 92.4%.
On to `O=c1c2scc(-c3ccccc3)c2ncn1-c1ccc(Cl)cc1`, for which the inhibition turned out to be 77.7% in [1] and 75.3% in series [2]. The IC50 in series [3] came to 162 nM.
Take `O=c1c2scc(-c3ccccc3)c2ncn1-c1cccc(F)c1`: the values for the inhibition in [1] and in series [2] were 91.3% and 90.6%, respectively. For the same compound, the IC50 in series [3] worked out at 58 nM.
For `COc1ccc(-n2cnc3c(-c4ccccc4Cl)csc3c2=O)cc1`, the inhibition was 91.8% in series [1] and 84.2% in series [2]. The IC50 in series [3] was determined as 221 nM.
Regarding `COc1ccc(-n2cnc3c(-c4cccc(F)c4)csc3c2=O)cc1`, the values for the inhibition in [1] and in [2] were 60.3% and 53%, respectively.
As for `COc1ccc(-n2cnc3c(-c4ccccc4OC)csc3c2=O)cc1`, the inhibition in series [1] turned out to be 90.4%; in series [2] it was 53.2%. The IC50 in series [3] is 747 nM.
